Screening data from PubChem BioAssay.
hERG protect: compounds protecting human hERG from proarrhythmic drug block; CHO-hERG, FluxOR thallium flux, dofetilide IC70 present; activation (rescue from dofetilide block), less the hit threshold, % at 10 µM; hit rate 0.51% among 310,000;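 active = activation above the mean of controls blocked by dofetilide plus 5 SD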;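 also: thallium influx through hERG after potassium depolarization seen as dye fluorescence rise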
KCNK3 inh: human KCNK3 channel inhibition, primary screen; O14649; CHO-KCNK3 thallium flux, FluxOR fluorescence; hits give low values; B-score at 10 µM; hit rate 0.84% among 340,000; AID 602410;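 active = B-score under library mean minus 4 SD, starting fluorescence ratio at most library mean plus 5 SD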;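 also: more negative B-score means stronger inhibition of thallium flux through KCNK3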
KCNQ1 pot: potentiators or activators of human KCNQ1 potassium channel | B-score at 10 µM | hit rate 0.35% among 310,000 | CHO-K1 KCNQ1, thallium flux FluxOR fluorescence; hits give high values | P51787;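 active = fluorescence ratio B-score, a plate-corrected score, at least three library SD, with initial intensity B-score within 5 SD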
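System: Stable KCNQ1 CHO-K1 line | Incubation: 90 min dye loading and 20 min compound exposure, both at room temperature | Measure: Ratio B score | Medium: Assay buffer for compound exposure, DMSO matched across wells | Compound dosing: Single-concentration screen | Probe or stimulus: K+/Tl+ depolarizing stimulus | Measured by: Kinetic FluxOR fluorescence, 10 s baseline plus 110 s post-stimulus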
KCNK9 inh: inhibitors of human KCNK9 two-pore domain potassium channel; Q9NPC2; HEK293 KCNK9, FluxOR thallium flux fluorescence; hits give low values; B-score at 10 µM; hit rate 1.2% among 310,000; AID 488922;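 active = ratio B-score over 3 SD below the library mean, with starting fluorescence within 5 SD of its mean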;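 also: negative B-score means less thallium flux so channel inhibition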
KCNQ1 inh: inhibitors of human KCNQ1 potassium channel | hit rate 1.3% among 310,000 | AID 2642 | P51787 | CHO-K1 KCNQ1, FluxOR thallium flux fluorescence; hits give high values | B-score at 10 µM;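 active = compounds whose thallium flux B-score, printed positive for inhibition, exceeds three library SD while starting fluorescence stays within three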;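 also: channel opened by potassium depolarization with thallium stimulus after 20 min compound exposure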
KCNK9 block conf: confirmation of human KCNK9 potassium channel inhibitors; shares compounds with KCNK9 inh; HEK293 KCNK9 cells, FluxOR thallium flux fluorescence; inhibition, % at 10 µM; hit rate 43% among 4,900;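 active = thallium signal inhibited by more than 5 SD of the compound-free buffer control wells, on both duplicate plates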;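 also: 0% = assay buffer control wells without compound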
Kir2-1 spec: tests whether KCNK9 modulators also affect mouse Kir2.1; inhibition, % at 10 µM; hit rate 4% among 4,900; Kir2.1 cells, FluxOR thallium flux fluorescence; shares compounds with KCNK9 inh;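 active = thallium signal drop more than 5 SD beyond the mean of the no-compound control wells, seen in both duplicate plates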;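 also: signal is fluorescence rise after thallium addition divided by baseline fluorescence; plate controls were assay buffer only for no effect and full block by chlorpromazine control for full effect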
HEK293 Tl ctr: non-induced cell nonspecific activity of KCNK9 modulators; shares compounds with KCNK9 inh; non-induced KCNK9-HEK293, FluxOR thallium flux; inhibition, % at 10 µM; hit rate 40% among 4,900;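 active = thallium signal drop beyond 5 SD of the untreated control mean, on both duplicate plates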;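 also: plate controls were buffer only IC0 wells for no effect and SID17386958 at its maximal inhibitory level for full effect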
The depositor's hits bear a star; i = inactive; · = no result given. Hits are enriched below; roughly 3.1% of the tested compounds scored in any of these assays.

SMILES	hERG protect	KCNK3 inh	KCNQ1 pot	KCNK9 inh	KCNQ1 inh	KCNK9 block conf	Kir2-1 spec	HEK293 Tl ctr
COc1ccc(CN2C(=O)c3ccccc3C2=O)cc1C(=O)N(C)CC(=O)Nc1ccc(F)cc1	·	i	·	·	·	·	·	·
Cc1cccc(CN2CCN(C(=O)c3cccc4ccccc34)CC2)c1	-9	i	i	i	i	i	i	i
Cc1ccccc1SCC(=O)OCC(=O)NCc1ccccc1	·	i	·	·	·	·	·	·
O=C(CSc1nc(N2CCCCC2)nc(N2CCCCC2)n1)N1CCN(c2ccccc2)CC1	-2	i	i	i	i	i	i	i
CCOCCc1c(O)nc(SCCOc2ccc(C)c(C)c2)[nH]c1=O	-5	i	i	i	i	·	·	·
COc1ccccc1C(=O)NCc1ccccc1	-8	i	i	i	i	·	·	·
CCOc1ccc(NC(=O)CN2CCN(C3c4ccccc4-c4ccccc43)CC2)cc1	-8	i	i	i	i	·	·	·
CCN(CC)C(=O)CSc1nc(-c2cccs2)cc(-c2cccs2)c1C#N	-21	i	i	-9.8*	i	62%*	i	68%*
COc1ccc(-c2csc(N(CCCN(C)C)C(=O)c3ccccc3C)n2)cc1	-6	i	i	i	i	·	·	·
Cc1ccccc1-c1cccc([C@@H]2C[C@H]3C(CN2)CON3C)c1 (stereo partly specified)	·	i	·	·	·	·	·	·
CC(=O)N1CCN(c2nc(-c3cccs3)nc3ccccc23)CC1	-20	i	i	i	i	·	·	·
CC1CCN(S(=O)(=O)N2CCC(C(=O)NCCc3ccccc3)CC2)CC1	-6	i	i	i	i	·	·	·
COc1ccccc1-n1c(-c2ccccc2)c[nH]c1=S	-12	i	i	i	i	·	·	·
O=C(COC(=O)/C=C/c1ccc(C(F)(F)F)cc1)NCC1CCCCC1	-9	i	i	i	i	·	·	·
C=CCN1C(=O)c2ccc(C(=O)N3CCN(S(=O)(=O)c4cc(C)ccc4C)CC3)cc2C1=O	-17	i	i	i	i	·	·	·
CC(C)CCn1nc(C(=O)Nc2nc3c(s2)CCCC3)c2ccccc2c1=O	-9	i	i	-17*	i	76%*	i	i
Cc1ccc(C(=O)COC(=O)C2C3C=CC(C3)C2C(=O)OCC(=O)c2ccc(C)c(C)c2)cc1C (stereo unspecified)	-10	i	i	i	i	i	i	i
Cc1cccc(NC(=O)c2ccc(COc3ccc(Cl)cc3Cl)o2)n1	-4	i	i	i	i	i	i	i
COCC(=O)N(C)C[C@H]1N[C@@](C)(C(=O)OC)[C@H]2C(=O)N(C)C(=O)[C@@H]12	·	i	·	·	·	·	·	·
Cc1ccc(S(=O)(=O)n2ccc3c2CCCC3=O)cc1	-6	i	i	i	i	·	·	·
CCCN=C1N(C)C[C@@H]2[C@@H]3C(=O)N(Cc4ccccc4)C(=O)[C@@H]3[C@](Cc3ccccc3)(C(=O)OC)N12	·	i	·	·	·	·	·	·
CC(C)(C)OC(=O)C[C@@H]1C/C=C\C[C@@H](CC(=O)N(CCO)Cc2ccccc2)C(=O)N[C@H](C(C)(C)C)COC1=O	·	i	·	·	·	·	·	·
Cc1nnc(NC(=O)C2CC(=O)N(C(C)c3ccccc3)C2)s1 (stereo unspecified)	-10	i	i	i	i	·	·	·
CCN(CC)c1ccc(/C=C/C(=O)C2C(=O)C=C(C)OC2=O)cc1 (stereo unspecified)	-23	i	i	-9.5*	i	86%*	101%*	85%*
CC1=NN(C(N)=S)C(=O)C1N=Nc1cccc(Cl)c1C (stereo unspecified)	-11	i	41*	i	i	i	i	i
O=C(COC(=O)c1ccc(S(=O)(=O)N2CCCCCC2)cc1)NCc1ccc(Cl)cc1	·	i	·	·	·	·	·	·
